Type in all cases: functional, cell-based
One test has as its system A549. The experiment in a line: Cytotoxicity against human A549 cells after 48 hrs by MTT assay. As to conditions: A549, 48 h. In short, it runs like this:
(§1)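 Cell lines sourced from Shanghai Institute of Pharmaceutical Industry; K562R is a multidrug-resistant subline. Cells exposed to compound for 48 h, then MTT in RPMI-1640 added with a further 4 h at 37 °C. Formazan dissolved in DMSO, absorbance read at 570 nm. Triplicate wells in three independent experiments. IC50 (50% inhibition of viability) from dose-effect analysis, reported as mean of three experiments.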

The test system of a further test is HCT-116. Description: Cytotoxicity against human HCT116 cells after 48 hrs by MTT assay. As to conditions: HCT-116, 48 h. In short, it runs like this: as §1
Another test deals with MCF7. Description: Cytotoxicity against human MCF7 cells after 48 hrs by MTT assay. To be noted: MCF7, 48 h. In short, it runs like this: as §1
Test [1] concerns K562. Description: Cytotoxicity against human K562 cells after 48 hrs by MTT assay. As to conditions: K562, 48 h. In short, it runs like this: as §1
The test system of test [2] is K562. The experiment in a line: Cytotoxicity against multidrug-resistant human K562 cells after 48 hrs by MTT assay. To be noted: K562, 48 h. In outline: as §1
Test [3] in a line: Cytotoxicity against human SGC cells after 48 hrs by MTT assay. In outline:
as §1

As to `CCn1c2ccncc2c2cc(NC(=O)c3ccc(OC)cc3)ccc21`, the IC50 with A549 is 72 µM; in the test with HCT-116, 50.7 µM; in the test on MCF7, 4.92 µM; in the test on K562 [1] (read-out: IC50), 11.3 µM; in the test with K562 [1] (read-out: pIC50 (converted)) it was 11.3 µM; in the test with K562 [2], 5.15 µM. The same compound had an IC50 in test [3] of 21.3 µM.

`O=S(=O)(Oc1ccccc1)c1ccc2[nH]c3ccncc3c2c1`: the IC50 in the test with A549 was over 100 µM; in the test with HCT-116, 45.2 µM; with MCF7, 38.6 µM; with K562 [1] (read-out: IC50) it was 77.4 µM; with K562 [1] (read-out: pIC50 (converted)), 77.4 µM; in the test with K562 [2], 48.9 µM. Also, in test [3], the IC50 is over 100 µM.

Consider `CCn1c2ccncc2c2cc(NC(=O)c3ccccc3O)ccc21`, for which the IC50 in the test with A549 was over 100 µM; with HCT-116, over 100 µM; in the test on MCF7 it was 20.9 µM; in the test on K562 [1] (read-out: IC50) it was 12.7 µM; in the test with K562 [1] (read-out: pIC50 (converted)), 12.7 µM; in the test on K562 [2], 22.9 µM. The same compound had an IC50 in test [3] of 19.2 µM.

In the case of `COc1cc(NS(=O)(=O)c2ccc3[nH]c4ccncc4c3c2)cc(OC)c1OC`, the IC50 with A549 is 48.2 µM; with HCT-116, 16.9 µM; with MCF7, 19.2 µM; with K562 [1] (read-out: IC50) it was 11.3 µM; with K562 [1] (read-out: pIC50 (converted)) it was 11.3 µM; in the test on K562 [2], 73.4 µM. Moreover, the IC50 in test [3] is over 100 µM.

Consider `CCN(c1cc(OC)c(OC)c(OC)c1)S(=O)(=O)c1ccc2c(c1)c1cnccc1n2CC`, for which the IC50 in the test on A549 was 33.9 µM; in the test on HCT-116, 10.2 µM; in the test on MCF7, 2.07 µM; in the test on K562 [1] (read-out: IC50) it was 1.02 µM; in the test with K562 [1] (read-out: pIC50 (converted)), 1.02 µM; in the test on K562 [2] it was 3.02 µM. The compound further displayed an IC50 in test [3] of 13.8 µM.

In the case of `CCN(c1cc(OC)c(OC)c(OC)c1)S(=O)(=O)c1ccc2c(c1)c1c[n+](CC)ccc1n2CC`, the IC50 (in the test on A549; in the test on HCT-116; with MCF7; with K562 [1] (read-out: IC50); in the test with K562 [2]; in test [3]) was over 100 µM throughout.

With `CCn1c2ccncc2c2cc(NC(=O)c3cccnc3)ccc21`, the IC50 in the test with A549 was 73.5 µM; in the test on HCT-116, 87.2 µM; with MCF7, 18.1 µM; in the test with K562 [1] (read-out: IC50), 14.5 µM; in the test with K562 [1] (read-out: pIC50 (converted)), 14.5 µM; in the test on K562 [2], 40.6 µM. For the same compound, the IC50 in test [3] amounted to 50.9 µM.

As for `CCn1c2ccncc2c2cc(NC(=O)c3ccc(Br)cc3)ccc21`, the IC50 was over 100 µM in the test on A549; over 100 µM in the test with HCT-116; 11.9 µM in the test on MCF7; 13.2 µM with K562 [1] (read-out: IC50); 13.2 µM in the test on K562 [1] (read-out: pIC50 (converted)); 15.6 µM in the test on K562 [2]. This compound also yielded an IC50 in test [3] of 71.2 µM.

Turning to `CCn1c2ccncc2c2cc(NC(=O)c3ccc(S(C)(=O)=O)cc3)ccc21`, the IC50 is over 100 µM in the test on A549; over 100 µM in the test on HCT-116; 22.8 µM with MCF7; 22.9 µM in the test on K562 [1] (read-out: IC50); 22.9 µM with K562 [1] (read-out: pIC50 (converted)); 96.6 µM in the test with K562 [2]. In test [3], this compound yielded an IC50 of 36 µM.

Turning to `CCn1c2ccncc2c2cc(NC(=O)c3ccccc3Cl)ccc21`, the IC50 is 37.3 µM in the test with A549; 2.63 µM in the test with HCT-116; 6.52 µM in the test with MCF7; 8.58 µM in the test with K562 [1] (read-out: IC50); 8.57 µM in the test with K562 [1] (read-out: pIC50 (converted)); 22.9 µM in the test with K562 [2]. Also, the IC50 in test [3] was 20.8 µM.

Regarding `O=S(=O)(Oc1ccc(Cl)cc1)c1ccc2[nH]c3ccncc3c2c1`, the IC50 in the test with A549 was 47.3 µM; in the test on HCT-116, 32 µM; with MCF7, 26.3 µM; with K562 [1] (read-out: IC50) it was 20.5 µM; in the test on K562 [1] (read-out: pIC50 (converted)), 20.5 µM; in the test on K562 [2] it was 13.9 µM. Besides, the IC50 in test [3] turned out to be 39.7 µM.

Consider `CCn1c2ccncc2c2cc(S(=O)(=O)Nc3ccccc3)ccc21`, for which the IC50 in the test on A549 is over 100 µM; with HCT-116, 13.7 µM; with MCF7, 0.88 µM; in the test on K562 [1] (read-out: IC50), 20.7 µM; with K562 [1] (read-out: pIC50 (converted)), 20.7 µM; with K562 [2], over 100 µM. Further, in test [3], the IC50 is 8 µM.

In the case of `CCn1c2ccncc2c2cc(NC(=O)c3ccccc3)ccc21`, the IC50 in the test on A549 is over 100 µM; in the test with HCT-116 it was over 100 µM; in the test with MCF7 it was 11.8 µM; in the test with K562 [1] (read-out: IC50) it was 26.2 µM; in the test on K562 [1] (read-out: pIC50 (converted)), 26.2 µM; in the test with K562 [2] it was 10.6 µM. The same compound yielded an IC50 in test [3] of 26.5 µM.

As to `CCn1c2ccncc2c2cc(NC(=O)c3cc(OC)c(OC)c(OC)c3)ccc21`, the IC50 in the test with A549 is 15.9 µM; in the test with K562 [1] (read-out: IC50), 13.6 µM; in the test on K562 [1] (read-out: pIC50 (converted)), 13.6 µM; in test [3] it was 16.1 µM.

On to `COc1ccc(OS(=O)(=O)c2ccc3[nH]c4ccncc4c3c2)cc1`, for which the IC50 in the test on A549 was 22.6 µM; in the test with HCT-116, 23.9 µM; in the test with MCF7, 16 µM; with K562 [1] (read-out: IC50) it was 6.6 µM; in the test on K562 [1] (read-out: pIC50 (converted)), 6.61 µM; in the test with K562 [2] it was 5.7 µM. In addition, the IC50 in test [3] is 21.4 µM.

Turning to `O=[N+]([O-])c1ccc(OS(=O)(=O)c2ccc3[nH]c4ccncc4c3c2)cc1`, the IC50 is 17.5 µM with A549; 21 µM in the test with HCT-116; 10.8 µM with MCF7; 27.9 µM in the test with K562 [1] (read-out: IC50); 27.9 µM in the test on K562 [1] (read-out: pIC50 (converted)); 8.34 µM in the test with K562 [2]. In test [3], this compound came in with an IC50 of 7.15 µM.

For `Nc1ccc(OS(=O)(=O)c2ccc3[nH]c4ccncc4c3c2)cc1`, the IC50 with A549 was 10.1 µM; in the test on HCT-116 it was 20.9 µM; in the test with MCF7, 16.6 µM; in the test on K562 [1] (read-out: IC50) it was 18.4 µM; with K562 [1] (read-out: pIC50 (converted)) it was 18.5 µM; with K562 [2], 5.95 µM. This compound also gave an IC50 in test [3] of 2.12 µM.

Regarding `O=S(=O)(Oc1cccc2ccccc12)c1ccc2[nH]c3ccncc3c2c1`, the IC50 in the test on A549 was 33.4 µM; with HCT-116, 39.4 µM; in the test on MCF7, 14.3 µM; with K562 [1] (read-out: IC50) it was 25.9 µM; in the test on K562 [1] (read-out: pIC50 (converted)), 25.9 µM; with K562 [2], 10.7 µM. The compound also came in with an IC50 in test [3] of 23.3 µM.

Turning to `CCn1c2ccncc2c2cc(S(=O)(=O)Nc3ccncc3)ccc21`, the IC50 (with A549; in the test with HCT-116; in the test with MCF7; with K562 [1] (read-out: IC50); in the test on K562 [2]; in test [3]) was over 100 µM each time.

In the case of `CCn1c2ccncc2c2cc(S(=O)(=O)Nc3ccc4c(ccn4C)c3)ccc21`, the IC50 with A549 was 73.5 µM; in the test on HCT-116, 23.2 µM; with MCF7 it was 4.99 µM; in the test on K562 [1] (read-out: IC50), 12.2 µM; in the test on K562 [1] (read-out: pIC50 (converted)) it was 12.2 µM; in the test with K562 [2], 16.8 µM. Moreover, in test [3], the IC50 was 73.2 µM.

Consider `CCn1c2ccncc2c2cc(S(=O)(=O)Nc3cc(OC)c(OC)c(OC)c3)ccc21`, for which the IC50 in the test on A549 is over 100 µM; in the test on HCT-116, 32.3 µM; in the test on MCF7, 5.8 µM; in the test on K562 [1] (read-out: IC50), 6.09 µM; in the test with K562 [1] (read-out: pIC50 (converted)) it was 6.1 µM; in the test on K562 [2] it was over 100 µM. In test [3], this compound registered an IC50 of over 100 µM.

For the compound `O=S(=O)(Oc1cccc(Cl)c1)c1ccc2[nH]c3ccncc3c2c1`, the IC50 in the test with A549 was 43.6 µM; in the test on HCT-116 it was 42.7 µM; in the test on MCF7, 47.5 µM; with K562 [1] (read-out: IC50), 13.2 µM; in the test on K562 [1] (read-out: pIC50 (converted)) it was 13.2 µM; in the test with K562 [2] it was 8.42 µM. In test [3], the IC50 came out at 5.82 µM.

For `COc1cc(OS(=O)(=O)c2ccc3[nH]c4ccncc4c3c2)cc(OC)c1OC`, the IC50 was 0.77 µM with HCT-116; 0.86 µM with MCF7; 4.5 µM in the test on K562 [1] (read-out: IC50); 4.5 µM in the test with K562 [1] (read-out: pIC50 (converted)); 2.62 µM in the test on K562 [2]; 0.15 µM in test [3].

On to `COc1ccccc1OS(=O)(=O)c1ccc2[nH]c3ccncc3c2c1`, for which the IC50 with A549 is 32 µM; in the test with HCT-116 it was 64.1 µM; in the test on MCF7 it was 24.7 µM; in the test on K562 [1] (read-out: IC50) it was 14.1 µM; in the test with K562 [1] (read-out: pIC50 (converted)), 14.1 µM; in the test on K562 [2], 15.3 µM. The IC50 in test [3] is 54.3 µM.

Turning to `O=S(=O)(Nc1cccc2ncccc12)c1ccc2[nH]c3ccncc3c2c1`, the IC50 was 22.8 µM in the test with A549; 30.8 µM in the test with HCT-116; 23.7 µM in the test with MCF7; 12.7 µM with K562 [1] (read-out: IC50); 12.7 µM in the test on K562 [1] (read-out: pIC50 (converted)); 18.5 µM in the test on K562 [2]. Further, in test [3], the IC50 is 95.4 µM.

The record behind these values is ChEMBL document CHEMBL1138624, “Design, synthesis, and quantitative structure-activity relationship of cytotoxic gamma-carboline derivatives” (Bioorg Med Chem, 2009).
